According to ChEMBL document CHEMBL1152869, “An inhibitor of FtsZ with potent and selective anti-staphylococcal activity” (Science, 2008):
≈ marks a conversion by molar mass, not a printed value. Calls of active or inactive are those of the source. No cut-off for these calls is given here.

Columns and labels:
Bacillus subtilis [1] = experiment: Antibacterial activity against Bacillus subtilis bearing FtsZ A47P mutant by broth microdilution method; assay type: functional
Bacillus subtilis [2] = experiment: Antibacterial activity against Bacillus subtilis bearing FtsZ V307H mutant by broth microdilution method; assay type: functional
Bacillus subtilis [3] = experiment: Antibacterial activity against Bacillus subtilis bearing FtsZ G196A mutant by broth microdilution method; assay type: functional
Staphylococcus aureus [4] = experiment: Antibacterial activity against Staphylococcus aureus by broth microdilution method; assay type: functional
Bacillus subtilis [5] = experiment: Antibacterial activity against Bacillus subtilis bearing FtsZ V307R mutant by broth microdilution method; assay type: functional
Bacillus subtilis [6] = experiment: Antibacterial activity against Bacillus subtilis by broth microdilution method; assay type: functional
Streptococcus pneumoniae = experiment: Antibacterial activity against Streptococcus pneumoniae by broth microdilution method; assay type: functional
Staphylococcus aureus [7] = experiment: Bactericidal activity against Staphylococcus aureus ATCC 29213 assessed as logarithmic reduction in viable cell numbers at >= MIC after 24 hrs; assay type: functional
Staphylococcus aureus [8] = experiment: Antibacterial activity against Staphylococcus aureus Smith ATCC 19636 in CD1 mouse septicemia model assessed as survival at 30 mg/kg, iv after 7 days relative to control; assay type: functional; conditions: 168 h
In short: (§1)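 At 1 h post-infection they received a single SC or IV dose of 3, 10 or 30 mg/kg. Controls were vehicle only and vancomycin 3 mg/kg by the same route. Mortality was recorded daily for 7 days, and ED50 was derived from dose-dependent survival.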

Staphylococcus warneri = experiment: Antibacterial activity against Staphylococcus warneri by broth microdilution method; assay type: functional
[9] = system: Staphylococcus haemolyticus; experiment: Antibacterial activity against Staphylococcus haemolyticus by broth microdilution method; assay type: functional
Staphylococcus aureus [10] = experiment: Antibacterial activity against methicillin-resistant Staphylococcus aureus by broth microdilution method; assay type: functional
Staphylococcus aureus [11] = experiment: Antibacterial activity against Staphylococcus aureus bearing FtsZ R191P mutant by broth microdilution method; assay type: functional
Staphylococcus aureus [12] = experiment: Antibacterial activity against Staphylococcus aureus bearing FtsZ G196A mutant by broth microdilution method; assay type: functional
[13] = system: Staphylococcus saprophyticus; experiment: Antibacterial activity against Staphylococcus saprophyticus by broth microdilution method; assay type: functional
Bacillus subtilis [14] = experiment: Inhibition of cell division in Bacillus subtilis 168 assessed as elongation of cells at 2 ug/ml by phase contrast microscopy; assay type: functional, organism-based; conditions: subsp. subtilis str. 168
In short: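 B. subtilis 168 cells grown with or without compound at 2 μg/ml; cell morphology examined by phase-contrast microscopy.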

Staphylococcus aureus [15] = experiment: Bactericidal activity against Staphylococcus aureus ATCC 29213 assessed as reduction in cell viability at 2 ug/ml within 24 hrs by serial dilution method
[16] = target: T1, Cell division protein FtsZ (Staphylococcus aureus, UniProt P0A031); experiment: (§2) Inhibition of Staphylococcus aureus FtsZ GTPase activity
T1 sequence (P0A031 whole entry): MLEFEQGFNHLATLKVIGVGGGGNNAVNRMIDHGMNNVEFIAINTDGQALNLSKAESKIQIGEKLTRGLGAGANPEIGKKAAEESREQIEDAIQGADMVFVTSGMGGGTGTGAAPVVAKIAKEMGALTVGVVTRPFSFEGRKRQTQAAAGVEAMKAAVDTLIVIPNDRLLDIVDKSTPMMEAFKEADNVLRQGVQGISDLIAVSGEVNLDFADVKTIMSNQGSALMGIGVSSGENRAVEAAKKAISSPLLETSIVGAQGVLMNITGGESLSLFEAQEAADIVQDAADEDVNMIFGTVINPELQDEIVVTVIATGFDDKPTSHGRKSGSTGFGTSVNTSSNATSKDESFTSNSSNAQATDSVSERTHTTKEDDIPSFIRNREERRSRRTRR
In short: (§3)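 S. aureus FtsZ cloned, overexpressed and purified; in vitro GTPase activity measured across a compound concentration series; IC50 derived from concentration-dependent inhibition.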

[17] = target: T2, Cell division protein FtsZ (Staphylococcus aureus) (UniProt P0A031); experiment: as §2; in short: as §3
T2 sequence (whole entry): T1 sequence (P0A031 whole entry)

[18] = target: T3, Cell division protein FtsZ (Bacillus subtilis (strain 168)) (UniProt P17865); experiment: Inhibition of GFP-FtsZ localization in Bacillus subtilis 2020 assessed as protein mislocalization to assemble into cytokinetic ring at 8 ug/ml by florescence microscopy
T3 sequence (whole entry): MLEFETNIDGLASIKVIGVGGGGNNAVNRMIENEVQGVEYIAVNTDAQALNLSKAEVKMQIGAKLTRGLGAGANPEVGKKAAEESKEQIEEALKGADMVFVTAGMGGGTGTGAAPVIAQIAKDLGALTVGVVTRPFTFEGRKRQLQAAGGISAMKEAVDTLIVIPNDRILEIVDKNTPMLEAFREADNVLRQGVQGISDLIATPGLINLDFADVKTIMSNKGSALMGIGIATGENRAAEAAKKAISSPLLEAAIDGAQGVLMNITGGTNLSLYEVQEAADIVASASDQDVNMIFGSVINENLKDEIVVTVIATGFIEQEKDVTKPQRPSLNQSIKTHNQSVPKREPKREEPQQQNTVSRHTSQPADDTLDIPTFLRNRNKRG
In short: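 B. subtilis 2020 carrying gfp-ftsZ cultured with or without compound at 8 μg/ml; FtsZ localization visualized by fluorescence microscopy.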

Escherichia coli = experiment: Antibacterial activity against Escherichia coli by broth microdilution method; assay type: functional
[19] = system: Staphylococcus epidermidis; experiment: Antibacterial activity against Staphylococcus epidermidis by broth microdilution method; assay type: functional
Staphylococcus aureus [20] = experiment: Antibacterial activity against Staphylococcus aureus bearing FtsZ G193D mutant by broth microdilution method; assay type: functional
Staphylococcus aureus [21] = experiment: Antibacterial activity against Staphylococcus aureus bearing FtsZ V214F mutant by broth microdilution method; assay type: functional
Staphylococcus aureus [22] = experiment: Antibacterial activity against Staphylococcus aureus Smith ATCC 19636 in CD1 mouse septicemia model assessed as survival at 30 mg/kg, sc after 7 days relative to control; assay type: functional; conditions: 168 h, route subcutaneous; in short: as §1
Haemophilus influenzae = experiment: Antibacterial activity against Haemophilus influenzae by broth microdilution method; assay type: functional
HepG2 = experiment: Cytotoxicity against human HepG2 cells; assay type: cell-based
[23] = system: Staphylococcus lugdunensis; experiment: Antibacterial activity against Staphylococcus lugdunensis by broth microdilution method; assay type: functional
Staphylococcus aureus [24] = experiment: Antibacterial activity against Staphylococcus aureus Smith ATCC 19636 in sc dosed CD1 mouse septicemia model assessed as survival after 7 days; assay type: functional; in short: as §1
Staphylococcus aureus [25] = experiment: Antibacterial activity against Staphylococcus aureus Smith ATCC 19636 in iv dosed CD1 mouse septicemia model assessed as survival after 7 days; assay type: functional; in short: as §1
Staphylococcus aureus [26] = experiment: Antibacterial activity against Staphylococcus aureus bearing FtsZ G266S mutant by broth microdilution method; assay type: functional
Staphylococcus aureus [27] = experiment: Inhibition of cell division in Staphylococcus aureus ATCC 29213 assessed as enlargement of cells at 2 ug/ml by phase contrast microscopy; assay type: functional, organism-based
In short: (§4)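 S. aureus ATCC 29213 cells grown with or without compound at 2 μg/ml; cell morphology examined by phase-contrast microscopy.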

Bos taurus [28] = species: Bos taurus; experiment: Inhibition of bovine brain tubulin polymerization at 64 ug/ml
Staphylococcus aureus [29] = experiment: Antibacterial activity against Staphylococcus aureus Smith ATCC 19636 in ip dosed CD1 mouse septicemia model assessed as survival administered 1 hr postinfection measured after 7 days; assay type: functional
Saccharomyces cerevisiae = experiment: Antifungal activity against Saccharomyces cerevisiae by broth microdilution method; assay type: functional
Staphylococcus hominis = experiment: Antibacterial activity against Staphylococcus hominis by broth microdilution method; assay type: functional
Staphylococcus aureus [30] = experiment: Antibacterial activity against Staphylococcus aureus bearing FtsZ N263K mutant by broth microdilution method; assay type: functional
Staphylococcus aureus [31] = experiment: Antibacterial activity against multidrug-resistant Staphylococcus aureus by broth microdilution method; assay type: functional
Enterococcus faecalis = experiment: Antibacterial activity against Enterococcus faecalis by broth microdilution method; assay type: functional
Bos taurus [32] = species: Bos taurus; experiment: Enhancement of bovine brain tubulin polymerization at 64 ug/ml
Staphylococcus aureus [33] = experiment: Inhibition of cell division in Staphylococcus aureus ATCC 29213 assessed as enlargement of cells at 2 ug/ml within 2 hrs by phase contrast microscopy; assay type: functional, organism-based; in short: as §4
Pseudomonas aeruginosa = experiment: Antibacterial activity against Pseudomonas aeruginosa by broth microdilution method; assay type: functional
Bos taurus [34] = species: Bos taurus; experiment: Enhancement of bovine brain tubulin polymerization at 25 uM
Bacillus subtilis [35] = experiment: Inhibition of cell division in Bacillus subtilis 168 at 50 uM by phase contrast microscopy; assay type: functional, organism-based; conditions: subsp. subtilis str. 168

SMILES: COc1cccc(C(N)=O)c1
- MIC (Bacillus subtilis [1]): > 8190 µg/mL
- MIC (Bacillus subtilis [2]): 4100 µg/mL (≈ 27100 µM)
- MIC (Bacillus subtilis [3]): 1020 µg/mL (≈ 6770 µM)
- MIC (Staphylococcus aureus [4]): 2050 µg/mL (≈ 13500 µM)
- MIC (Bacillus subtilis [5]): > 8190 µg/mL
- MIC (Bacillus subtilis [6]): 2050 µg/mL (≈ 13500 µM)

SMILES: NC(=O)c1c(F)ccc(OCc2nc3cc(Cl)cnc3s2)c1F
- MIC (Streptococcus pneumoniae): > 64 µg/mL
- Activity (Staphylococcus aureus [7]): >3
- survival at 30 mg/kg (Staphylococcus aureus [8]): 100%
- MIC (Staphylococcus warneri): 1 µg/mL (≈ 2.81 µM)
- MIC (Bacillus subtilis [1]): 1 µg/mL (≈ 2.81 µM)
- MIC [9]: 0.5 µg/mL (≈ 1.41 µM)
- MIC (Staphylococcus aureus [10]): 1 µg/mL (≈ 2.81 µM)
- MIC (Staphylococcus aureus [11]): > 512 µg/mL
- MIC (Staphylococcus aureus [12]): > 512 µg/mL
- MIC [13]: 1 µg/mL (≈ 2.81 µM)
- MIC (Bacillus subtilis [2]): 2 µg/mL (≈ 5.62 µM)
- Activity (Bacillus subtilis [14]): Active
- Activity (Staphylococcus aureus [15]): Active
- IC50 [16]: 155 nM
- Activity [17]: Dose-dependent effect
- MIC (Bacillus subtilis [3]): > 64 µg/mL
- Activity [18]: Active
- MIC (Escherichia coli): > 64 µg/mL
- MIC [19]: 1 µg/mL (≈ 2.81 µM)
- MIC (Staphylococcus aureus [20]): > 512 µg/mL
- MIC (Staphylococcus aureus [4]): 1 µg/mL (≈ 2.81 µM)
- MIC (Staphylococcus aureus [21]): > 512 µg/mL
- survival at 30 mg/kg (Staphylococcus aureus [22]): 100%
- MIC (Haemophilus influenzae): > 64 µg/mL
- IC50 (HepG2): > 64 µg/mL
- MIC [23]: 1 µg/mL (≈ 2.81 µM)
- MIC (Bacillus subtilis [5]): 8 µg/mL (≈ 22.5 µM)
- Activity (Staphylococcus aureus [24]): Dose-dependent effect
- ED50 (Staphylococcus aureus [24]; 168 h): 7.3 mg/kg
- Activity (Staphylococcus aureus [25]): Dose-dependent effect
- ED50 (Staphylococcus aureus [25]; 168 h): 10.2 mg/kg
- MIC (Staphylococcus aureus [26]): > 512 µg/mL
- Activity (Staphylococcus aureus [27]): Active
- Activity (Bos taurus [28]): inactive
- ED50 (Staphylococcus aureus [29]): 3.1 mg/kg
- MIC (Saccharomyces cerevisiae): > 64 µg/mL
- MIC (Staphylococcus hominis): 1 µg/mL (≈ 2.81 µM)
- MIC (Staphylococcus aureus [30]): > 512 µg/mL
- MIC (Bacillus subtilis [6]): 0.5 µg/mL (≈ 1.41 µM)
- MIC (Staphylococcus aureus [31]): 1 µg/mL (≈ 2.81 µM)
- MIC (Enterococcus faecalis): > 64 µg/mL
- Activity (Bos taurus [32]): inactive
- Activity (Staphylococcus aureus [33]): Active
- MIC (Pseudomonas aeruginosa): > 64 µg/mL

SMILES: CC(=O)O[C@H]1C(=O)[C@@]2(C)[C@H]([C@H](OC(=O)c3ccccc3)[C@]3(O)C[C@H](OC(=O)[C@H](O)[C@@H](NC(=O)c4ccccc4)c4ccccc4)C(C)=C1C3(C)C)[C@]1(OC(C)=O)CO[C@@H]1C[C@@H]2O
- Activity (Bos taurus [34]): Active
- Activity (Bacillus subtilis [35]): inactive
